Results: ChEMBL document CHEMBL1145427, “Quick assembly of 1,4-diphenyltriazoles as probes targeting beta-amyloid aggregates in Alzheimer's disease” (J Med Chem, 2007)

Legend:
Zone of skin [1] = test: Biodistribution in ICR mouse skin at 5 to 10 uCi, iv after 2 mins; assay type: ADME, organism-based; settings: in vivo
Summary of the method: (§1)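 Male ICR mice (22–25 g) under isoflurane anesthesia; [125I] or [18F] tracer (5–10 μCi) in 0.15 mL of 0.1% bovine serum albumin solution injected into the tail vein. Groups of n = 3 per time point, killed by cervical dislocation. Organs removed, weighed and gamma-counted against diluted aliquots of injected dose, giving % dose/organ and % ID/g. Total blood activity assumed as 7% of body weight.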

Thyroid gland [2] = test: Biodistribution in ICR mouse thyroid at 5 to 10 uCi, iv after 2 hrs; assay type: ADME, organism-based; settings: in vivo; summary of the method: as §1
Brain [3] = test: Biodistribution in ICR mouse brain at 5 to 10 uCi, iv after 2 hrs; assay type: ADME, organism-based; settings: in vivo; summary of the method: as §1
Brain [4] = test: Biodistribution in ICR mouse brain at 5 to 10 uCi, iv after 2 mins; assay type: ADME, organism-based; settings: in vivo; summary of the method: as §1
Blood [5] = test: Biodistribution in ICR mouse blood at 5 to 10 uCi, iv after 2 hrs; assay type: ADME, organism-based; settings: in vivo; summary of the method: as §1
Blood [6] = test: Biodistribution in ICR mouse blood at 5 to 10 uCi, iv after 2 mins; assay type: ADME, organism-based; settings: in vivo; summary of the method: as §1
Muscle tissue [7] = test: Biodistribution in ICR mouse muscle at 5 to 10 uCi, iv after 30 mins; assay type: ADME, organism-based; settings: in vivo, 0.5 h; summary of the method: as §1
Kidney [8] = test: Biodistribution in ICR mouse kidney at 5 to 10 uCi, iv after 1 hr; assay type: ADME, organism-based; settings: in vivo; summary of the method: as §1
Thyroid gland [9] = test: Biodistribution in ICR mouse thyroid at 5 to 10 uCi, iv after 2 mins; assay type: ADME, organism-based; settings: in vivo; summary of the method: as §1
Muscle tissue [10] = test: Biodistribution in ICR mouse muscle at 5 to 10 uCi, iv after 2 mins; assay type: ADME, organism-based; settings: in vivo; summary of the method: as §1
Liver [11] = test: Biodistribution in ICR mouse liver at 5 to 10 uCi, iv after 30 mins; assay type: ADME, organism-based; settings: in vivo, 0.5 h; summary of the method: as §1
Heart [12] = test: Biodistribution in ICR mouse heart at 5 to 10 uCi, iv after 2 mins; assay type: ADME, organism-based; settings: in vivo; summary of the method: as §1
Heart [13] = test: Biodistribution in ICR mouse heart at 5 to 10 uCi, iv after 1 hr; assay type: ADME, organism-based; settings: in vivo; summary of the method: as §1
Lung [14] = test: Biodistribution in ICR mouse lung at 5 to 10 uCi, iv after 1 hr; assay type: ADME, organism-based; settings: in vivo; summary of the method: as §1
[15] = Partition coefficient, log P of the compound; assay type: physicochemical; settings: octanol/water
Summary of the method: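 [125I] or [18F] tracer mixed with 3 g each of 1-octanol and 0.1 M phosphate buffer pH 7.4. Vortexed 3 min at room temperature, then centrifuged 5 min. Two 0.5 g samples from each layer counted; PC is the ratio of cpm/g in octanol to cpm/g in buffer. The octanol layer was repartitioned until values were consistent.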

Lung [16] = test: Biodistribution in ICR mouse lung at 5 to 10 uCi, iv after 30 mins; assay type: ADME, organism-based; settings: in vivo, 0.5 h; summary of the method: as §1
Zone of skin [17] = test: Biodistribution in ICR mouse skin at 5 to 10 uCi, iv after 2 hrs; assay type: ADME, organism-based; settings: in vivo; summary of the method: as §1
Spleen [18] = test: Biodistribution in ICR mouse spleen at 5 to 10 uCi, iv after 2 hrs; assay type: ADME, organism-based; settings: in vivo; summary of the method: as §1
Muscle tissue [19] = test: Biodistribution in ICR mouse muscle at 5 to 10 uCi, iv after 2 hrs; assay type: ADME, organism-based; settings: in vivo; summary of the method: as §1
Liver [20] = test: Biodistribution in ICR mouse liver at 5 to 10 uCi, iv after 2 hrs; assay type: ADME, organism-based; settings: in vivo; summary of the method: as §1
Blood [21] = test: Biodistribution in ICR mouse blood at 5 to 10 uCi, iv after 1 hr; assay type: ADME, organism-based; settings: in vivo; summary of the method: as §1
Spleen [22] = test: Biodistribution in ICR mouse spleen at 5 to 10 uCi, iv after 30 mins; assay type: ADME, organism-based; settings: in vivo, 0.5 h; summary of the method: as §1
Thyroid gland [23] = test: Biodistribution in ICR mouse thyroid at 5 to 10 uCi, iv after 30 mins; assay type: ADME, organism-based; settings: in vivo, 0.5 h; summary of the method: as §1
Heart [24] = test: Biodistribution in ICR mouse heart at 5 to 10 uCi, iv after 30 mins; assay type: ADME, organism-based; settings: in vivo, 0.5 h; summary of the method: as §1
Spleen [25] = test: Biodistribution in ICR mouse spleen at 5 to 10 uCi, iv after 2 mins; assay type: ADME, organism-based; settings: in vivo; summary of the method: as §1
Lung [26] = test: Biodistribution in ICR mouse lung at 5 to 10 uCi, iv after 2 mins; assay type: ADME, organism-based; settings: in vivo; summary of the method: as §1
Blood [27] = test: Biodistribution in ICR mouse blood at 5 to 10 uCi, iv after 30 mins; assay type: ADME, organism-based; settings: in vivo, 0.5 h; summary of the method: as §1
Lung [28] = test: Biodistribution in ICR mouse lung at 5 to 10 uCi, iv after 2 hrs; assay type: ADME, organism-based; settings: in vivo; summary of the method: as §1
Liver [29] = test: Biodistribution in ICR mouse liver at 5 to 10 uCi, iv after 1 hr; assay type: ADME, organism-based; settings: in vivo; summary of the method: as §1
Heart [30] = test: Biodistribution in ICR mouse heart at 5 to 10 uCi, iv after 2 hrs; assay type: ADME, organism-based; settings: in vivo; summary of the method: as §1
Kidney [31] = test: Biodistribution in ICR mouse kidney at 5 to 10 uCi, iv after 30 mins; assay type: ADME, organism-based; settings: in vivo, 0.5 h; summary of the method: as §1
Kidney [32] = test: Biodistribution in ICR mouse kidney at 5 to 10 uCi, iv after 2 mins; assay type: ADME, organism-based; settings: in vivo; summary of the method: as §1
Kidney [33] = test: Biodistribution in ICR mouse kidney at 5 to 10 uCi, iv after 2 hrs; assay type: ADME, organism-based; settings: in vivo; summary of the method: as §1
Zone of skin [34] = test: Biodistribution in ICR mouse skin at 5 to 10 uCi, iv after 1 hr; assay type: ADME, organism-based; settings: in vivo; summary of the method: as §1
Brain [35] = test: Biodistribution in ICR mouse brain at 5 to 10 uCi, iv after 30 mins; assay type: ADME, organism-based; settings: in vivo, 0.5 h; summary of the method: as §1
Zone of skin [36] = test: Biodistribution in ICR mouse skin at 5 to 10 uCi, iv after 30 mins; assay type: ADME, organism-based; settings: in vivo, 0.5 h; summary of the method: as §1
Liver [37] = test: Biodistribution in ICR mouse liver at 5 to 10 uCi, iv after 2 mins; assay type: ADME, organism-based; settings: in vivo; summary of the method: as §1
Thyroid gland [38] = test: Biodistribution in ICR mouse thyroid at 5 to 10 uCi, iv after 1 hr; assay type: ADME, organism-based; settings: in vivo; summary of the method: as §1
Brain [39] = test: Biodistribution in ICR mouse brain at 5 to 10 uCi, iv after 1 hr; assay type: ADME, organism-based; settings: in vivo; summary of the method: as §1
Spleen [40] = test: Biodistribution in ICR mouse spleen at 5 to 10 uCi, iv after 1 hr; assay type: ADME, organism-based; settings: in vivo; summary of the method: as §1
Muscle tissue [41] = test: Biodistribution in ICR mouse muscle at 5 to 10 uCi, iv after 1 hr; assay type: ADME, organism-based; settings: in vivo; summary of the method: as §1

## CN(C)c1ccc(-c2cn(-c3ccc([125I])cc3)nn2)cc1
Zone of skin [1]
  Drug uptake: 0.71 % ID/g
Thyroid gland [2]
  Drug uptake: 89.1 % ID/g
Brain [3]
  Drug uptake: 0.29 % ID/g
Brain [4]
  Drug uptake: 7.22 % ID/g
Blood [5]
  Drug uptake: 1.21 % ID/g
Blood [6]
  Drug uptake: 2.84 % ID/g
Muscle tissue [7]
  Drug uptake: 1.11 % ID/g
Kidney [8]
  Drug uptake: 2.13 % ID/g
Thyroid gland [9]
  Drug uptake: 3.17 % ID/g
Muscle tissue [10]
  Drug uptake: 0.76 % ID/g
Liver [11]
  Drug uptake: 6.93 % ID/g
Heart [12]
  Drug uptake: 6.61 % ID/g
Heart [13]
  Drug uptake: 0.78 % ID/g
Lung [14]
  Drug uptake: 1.66 % ID/g
[15]
  logP: 3.4
Lung [16]
  Drug uptake: 2.55 % ID/g
Zone of skin [17]
  Drug uptake: 1.19 % ID/g
Spleen [18]
  Drug uptake: 0.69 % ID/g
Muscle tissue [19]
  Drug uptake: 0.36 % ID/g
Liver [20]
  Drug uptake: 2.49 % ID/g
Blood [21]
  Drug uptake: 1.33 % ID/g
Spleen [22]
  Drug uptake: 1.35 % ID/g
Thyroid gland [23]
  Drug uptake: 11 % ID/g
Heart [24]
  Drug uptake: 1.34 % ID/g
Spleen [25]
  Drug uptake: 5.32 % ID/g
Lung [26]
  Drug uptake: 8.93 % ID/g
Blood [27]
  Drug uptake: 1.63 % ID/g
Lung [28]
  Drug uptake: 1.43 % ID/g
Liver [29]
  Drug uptake: 3.74 % ID/g
Heart [30]
  Drug uptake: 0.56 % ID/g
Kidney [31]
  Drug uptake: 3.66 % ID/g
Kidney [32]
  Drug uptake: 11.5 % ID/g
Kidney [33]
  Drug uptake: 1.52 % ID/g
Zone of skin [34]
  Drug uptake: 1.93 % ID/g
Brain [35]
  Drug uptake: 1.94 % ID/g
Zone of skin [36]
  Drug uptake: 2.2 % ID/g
Liver [37]
  Drug uptake: 17.4 % ID/g
Thyroid gland [38]
  Drug uptake: 17 % ID/g
Brain [39]
  Drug uptake: 0.64 % ID/g
Spleen [40]
  Drug uptake: 0.89 % ID/g
Muscle tissue [41]
  Drug uptake: 0.61 % ID/g
